Screening data (PubChem)
ABHD4 inh = ABHD4 inhibitors, primary screen, biochemical, fluorescence polarization, mouse; purified mABHD4, FP-Rh probe fluorescence polarization; inhibition, % at 8.92 µM; 370,000 compounds, 0.54% hits; AID 720543, 2013;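 active = inhibition exceeding the mean over every tested compound plus 3 SD, cut at about 30% in these data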;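 note: 0% = plate median of compound wells and 100% = S159A mutant with DMSO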
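assay system = mABHD4 protein | compound dosing = single nominal dose of 8.92 µM, 0.89% DMSO final | read-out basis = percent inhibition of probe binding, normalized to plate controls | schedule = Enzyme–compound pre-incubation 45 min, then probe 60 min, both 25 °C | detection = fluorescence polarization, excitation 525 nm, emission 598 nm, BODIPY TMR filters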
rCAG binder = binders of r(CAG) RNA repeats, primary screen, biochemical, fluorescence | AID 651821, 2012 | r(CAG) RNA repeat, TO-PRO-1 dye displacement fluorescence | inhibition, % at 3 µM | 370,000 compounds, 1.3% hits;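 active = inhibition above the plate cutoff, the mean of all test compounds on that plate plus 3 SD, cut at about 35% in these data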;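 note: 0% = DMSO alone and 100% = 100 µM mitoxantrone as full dye displacement; higher means more dye released from RNA so lower well fluorescence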
PRMT1 inh = PRMT1 methyltransferase inhibitors, primary screen, biochemical, fluorescence polarization; inhibition, % at 2.79 µM; 370,000 compounds, 1.3% hits; recombinant PRMT1, activity-based probe fluorescence polarization;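 active = inhibition above about 21% made by adding two undisclosed values, limit read from the data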
HTRA1 inhibitor = HTRA1 serine protease inhibitors, primary screen, biochemical, fluorescence polarization, HTS; inhibition, % at 5.96 µM; 340,000 compounds, 0.5% hits; recombinant HTRA1, FP-rhodamine activity-based probe; in the data active = inhibition above about 36%;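 note: 0% = enzyme with DMSO and 100% = wells lacking enzyme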
Target sequence (Q92743 whole entry, looked up): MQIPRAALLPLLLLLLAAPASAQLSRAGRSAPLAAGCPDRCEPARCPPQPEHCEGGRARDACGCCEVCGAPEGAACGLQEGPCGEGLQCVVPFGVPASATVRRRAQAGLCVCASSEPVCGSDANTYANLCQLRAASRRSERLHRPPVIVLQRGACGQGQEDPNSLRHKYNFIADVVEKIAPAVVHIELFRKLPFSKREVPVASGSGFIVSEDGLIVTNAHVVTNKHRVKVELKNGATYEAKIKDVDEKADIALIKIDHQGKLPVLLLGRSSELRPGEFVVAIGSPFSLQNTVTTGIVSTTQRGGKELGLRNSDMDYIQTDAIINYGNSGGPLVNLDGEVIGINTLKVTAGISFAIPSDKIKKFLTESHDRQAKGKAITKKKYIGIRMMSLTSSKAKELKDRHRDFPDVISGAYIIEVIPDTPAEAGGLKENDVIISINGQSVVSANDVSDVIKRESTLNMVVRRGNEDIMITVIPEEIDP
LEDGF integ inh = blockers of LEDGF/p75-dependent integrase strand transfer – biochemical, TR-FRET, high throughput, primary screen; inhibition, % at 3.7 µM; TR-FRET IN-LEDGF/p75 DNA integration, Eu/Cy5; 370,000 compounds, 0.64% hits; HIV-1 integrase (with human LEDGF/p75);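 active = inhibition above the screen-wide mean plus 3 SD, cut at about 13% in these data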;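 note: signal is the Cy5 over europium emission ratio at 671 and 618 nm; 0% = plate median of compound wells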
DAGLB inh = DAGLB lipase inhibitors, primary screen, biochemical, fluorescence, HTS | inhibition, % at 5.17 µM | 340,000 compounds, 0.059% hits | HEK293T DAGLB membrane lysate, EnzChek fluorogenic substrate | Diacylglycerol lipase-beta (Homo sapiens), Q8NCG7; in the data active = inhibition above about 34%;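 note: 0% = enzyme with vehicle and 100% = wells lacking enzyme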
ABHD4 confirm = ABHD4 inhibitors, retest, confirmation, biochemical, fluorescence polarization, mouse; shares compounds with ABHD4 inh; inhibition, % at 8.92 µM; purified mABHD4, FP-Rh probe fluorescence polarization; AID 720658, 2013; 1,800 compounds, 55% hits;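 active = mean inhibition across replicates above the hit cutoff set in the primary screen, cut at about 30% in these data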;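 note: 0% = wild-type ABHD4 with DMSO and 100% = catalytically dead S159A mutant with DMSO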
Active calls of the source: *; . = no result given. Only some compounds are listed: those with a hit (about 3.2% of all), similar ones and a draw of the others.

SMILES	ABHD4 inh	rCAG binder	PRMT1 inh	HTRA1 inhibitor	LEDGF integ inh	DAGLB inh	ABHD4 confirm
Cc1csc(N/N=C/c2ccc(O)c([N+](=O)[O-])c2)n1	50.0*	27.8	47.8*	20.0	0.0	12.1	83.3*
COc1ccccc1-n1c(SC)nc2c(sc(=S)n2-c2ccccc2)c1=O	10.0	-2.9	1.7	-4.0	-0.6	-2.5	.
O=c1cc(CSc2nnnn2-c2ccccc2)[nH]c2[nH]n(-c3ccccc3)c(=O)c12	32.2*	30.9	10.8	22.4	2.3	8.0	4.7
O=C(Nc1ccc(-c2csc(Nc3ccccc3)n2)cc1)c1ccccc1	1.6	14.7	0.8	-9.4	-0.1	0.2	.
CCC(NC(C)C)C(O)c1ccc(O)c(O)c1 (configuration not stated)	5.9	-1.3	3.0	-0.2	-7.5	1.1	.
Oc1ccccc1Nc1nc(NCc2ccccc2)c2ccccc2n1	42.9*	16.1	-2.9	15.3	-8.6	-0.5	54.8*
COc1ccc(/C=N/c2c(-c3ccco3)nc3ccccn23)cc1OC	44.2*	6.3	16.9	26.3	10.1	2.7	3.3
O=C(O)c1cc(NN=Nc2cccc(S(=O)(=O)O)c2)cc([N+](=O)[O-])c1	38.8*	5.9	2.3	2.7	-0.6	-5.0	35.5*
C/C(O)=C\c1nc2ccccc2oc1=O	37.4*	2.9	7.4	10.0	11.6	0.3	-3.5
CNc1sc(C(=O)c2ccc(F)cc2)c(N)c1-c1nc2ccccc2s1	31.9*	19.4	1.8	18.5	0.1	13.8	68.3*
COC(=O)[C@@]1(C)[C@H]2C(=O)N(Cc3ccccc3)C(=O)[C@H]2[C@H]2CN=C(SC)N21	4.1	-0.3	4.1	9.5	4.9	-2.2	.
Cc1[nH]n(C(N)=S)c(=O)c1C(c1ccccc1)C(C#N)C#N (configuration not stated)	6.8	3.5	2.5	8.0	2.4	0.9	.
O=S(=O)(c1cccc(Cl)c1)N1CN(CC2CCCO2)c2nc3ccccc3nc21 (configuration not stated)	1.5	-3.9	-3.0	-15.2	0.3	2.7	.
COc1cccc(CNc2ccc(S(N)(=O)=O)cc2)c1OC	1.2	0.1	-1.4	-2.1	0.7	0.5	.
CC(C)N(C(=O)COC(=O)CNS(=O)(=O)c1ccccc1F)c1ccccc1	2.7	-7.9	-1.6	7.0	1.9	3.3	.
Cc1ccc(Nc2ccc(C(=O)O)cc2[N+](=O)[O-])cc1	29.5*	4.8	7.1	4.4	1.3	8.7	54.7*
CC(C)CCN1C(=O)c2cccc3c(N)ccc(c23)C1=O	50.1*	-451.8	157.6*	14.2	-5.3	-233.2	61.6*
CC(C)CC#Cc1ccc2c(c1)O[C@H](CN(C)C(=O)Cc1ccncc1)[C@H](C)CN([C@H](C)CO)S2(=O)=O	-4.7	4.3	-2.0	-7.4	-3.3	8.0	.
Nc1[nH]c(C(=O)c2ccc(Br)cc2)c(-c2ccc3ccccc3c2)c1C(=O)NCCc1c[nH]c2ccccc12	30.2*	17.6	2.0	.	-1.1	.	34.7*
CN(C)c1ccc(NC(=O)c2cn(-c3ccccc3)nc2-c2cccs2)cc1	10.1	14.1	3.0	6.7	-3.3	-1.1	.
O=C(O)c1cc(NN=Nc2ccc(Br)cc2)cc([N+](=O)[O-])c1	67.7*	16.7	6.1	-5.1	-7.8	5.3	67.2*
COc1ccccc1S(=O)(=O)N(C)C[C@H]1OCc2cnnn2CCCC(=O)N([C@H](C)CO)C[C@@H]1C	-4.2	3.9	-0.9	6.0	3.7	-0.5	.
Cc1noc(C)c1Cc1c(Cl)cccc1Cl	2.2	-2.6	-0.7	2.8	3.3	-2.5	.
C[C@H]1CN([C@@H](C)CO)C(=O)CCCn2cc(nn2)CO[C@@H]1CN(C)C(=O)C1CC1	0.9	2.6	-3.5	.	1.5	.	.
c1ccc(CCc2ccncc2)cc1	-0.9	-1.8	-0.1	6.5	-6.6	-4.7	.
SMILES	ABHD4 inh	rCAG binder	PRMT1 inh	HTRA1 inhibitor	LEDGF integ inh	DAGLB inh	ABHD4 confirm
COc1cc2cc(C)nc(Cc3cccc4ccccc34)c2cc1OC	32.5*	7.7	0.0	-18.1	6.1	-5.3	40.5*
O=C(CCc1ccc(O)c(O)c1)N/N=C/c1cc2c(cc1[N+](=O)[O-])OCO2	30.8*	16.8	13.2	34.4	53.0*	7.0	37.7*
CNC(=S)N/N=C/c1cc(Br)cc(Br)c1O	30.7*	10.1	-0.8	34.4	1.6	17.3	27.4
CCCCn1c(N)c(N(CCOC)C(=O)CN(C)S(=O)(=O)c2ccc(F)cc2)c(=O)[nH]c1=O	4.6	-2.1	-2.0	-2.9	-2.6	0.8	.
CCNC(=S)N/N=C(\C)c1ccc(Cl)s1	5.8	-0.5	-0.4	3.9	0.2	0.7	.
O=C(O)c1ccc(Nc2ccc(Cl)c(Cl)c2)c([N+](=O)[O-])c1	43.5*	2.0	3.5	-6.1	3.5	9.3	62.2*
CCOC(=O)CSc1nc(C)c(C(=O)OCC)s1	2.2	-7.8	-1.1	-6.6	1.1	-5.3	.
CCOC(=O)c1sc(N/N=C/c2ccc(N(C)C)cc2)nc1C	31.5*	13.7	-3.8	18.2	3.9	1.2	8.8
CC1=C(C#N)C(=O)OC(C)(C)C1	29.9*	-13.1	19.6	12.7	0.2	-4.3	9.5
C/C(=N\Nc1nc2ccccc2s1)c1cccs1	31.4*	10.3	2.9	10.7	-0.2	-0.1	23.7
CC(C)(O)C#Cc1ccc(CN2CCN(Cc3ccsc3)C(CCO)C2)s1 (configuration not stated)	93.1*	-5.6	-1.5	5.2	-2.8	2.3	-3.4
C=CCN1C(C(=O)OC)CN(Cc2cn(Cc3ccc(C)cc3)nn2)CCS1(=O)=O (configuration not stated)	2.6	-0.8	1.6	.	3.9	.	.
Cc1ccc(NC(=O)C2CCN(S(=O)(=O)c3ccc4c(c3)OCCCO4)CC2)nc1	-3.6	-2.9	-5.8	-5.2	-1.0	0.9	.
O=C(O)c1ccc(N2CCN(c3ccc(Cl)cc3)CC2)c([N+](=O)[O-])c1	38.0*	21.8	-0.8	-5.5	8.0	7.9	46.8*
N#Cc1c(N)nc2c(c1-c1ccco1)CCCCC2	-1.4	-1.1	7.3	2.2	5.6	-4.0	.
